CXCR6 inh – CXCR6 receptor inhibitors, primary screen, cell-based, beta-arrestin, luminescence, CHO-K1 PathHunter, 1536-well. C-X-C chemokine receptor type 6 (Homo sapiens), O00574. inhibition, % at 20 µM. actives 0.36% (n = 360,000). AID 602244, 2012; in the data active means inhibition above about 34%, passing the limit was not always enough;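 further: antagonist mode with CXCL16 agonist at 10 nM final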
Target sequence (O00574 whole entry, looked up): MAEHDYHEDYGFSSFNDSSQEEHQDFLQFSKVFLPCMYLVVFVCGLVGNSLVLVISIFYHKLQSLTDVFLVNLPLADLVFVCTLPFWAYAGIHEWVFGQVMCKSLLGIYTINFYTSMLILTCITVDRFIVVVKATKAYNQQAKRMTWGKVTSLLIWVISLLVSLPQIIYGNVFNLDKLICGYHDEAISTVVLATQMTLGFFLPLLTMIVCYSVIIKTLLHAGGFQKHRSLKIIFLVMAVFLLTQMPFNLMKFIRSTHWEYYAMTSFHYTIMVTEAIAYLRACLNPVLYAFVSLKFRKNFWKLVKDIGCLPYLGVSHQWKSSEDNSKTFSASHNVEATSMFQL
B2AR ag – beta2AR agonists driving receptor internalization, primary screen, cell-based, FAP fluorogen, flow cytometry | Beta-2 adrenergic receptor (Homo sapiens), P07550 | Am2.2-beta2AR cells | response, % (no concentration beside the values) | actives 0.43% (n = 340,000) | AID 504454, 2011;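 active means response above a set limit, near 3 SD of response in nonfluorescent compounds, cut at about 42% in these data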
EBI2 block – EBI2 receptor antagonists, beta-arrestin recruitment, primary screen, cell-based, luminescence, 7a,25-OHC stimulation, uHTS; 7a,25-OHC stimulated; G-protein coupled receptor 183 (Homo sapiens), P32249; actives 0.81% (n = 360,000); inhibition, % at 5 µM; in the data active means inhibition above about 38%;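 further: enzyme fragment complementation signal reports receptor beta-arrestin coupling in cells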
APJ agonist – agonists of human apelin receptor APJ, primary screen, CHO-K1 cells, PathHunter beta-arrestin, luminescence; P35414; 0% DMSO wells, 100% apelin; activation, % at 20 µM; actives 0.11% (n = 330,000);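 active means activation more than six SD over the plate average, tested at 20 µM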
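Material: engineered CHO-K1 APJ arrestin reporter cells; amount: 1000 CHO-K1 reporter cells seeded per well; incubation: compound stimulation 90 min at 25 °C, detection 60 min; signal: luminescent beta-gal fragment complementation, chemiluminescent substrate; read-out basis: APJ agonist activity; controls: DMSO-only wells as negative, 10 nM Apelin-13 as positive control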
CCR6 antag – CCR6 receptor antagonists, primary screen, cell-based, CHO-K1, luminescence, beta-arrestin, uHTS; C-C chemokine receptor type 6 (Homo sapiens), P51684; CHO-K1 CCR6 PathHunter beta-arrestin, CCL20-stimulated; inhibition, % at 20 µM; actives 0.49% (n = 340,000);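 active means compounds whose inhibition of the agonist-driven luminescence signal at 20 µM reaches about 50%, limit read from the data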;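 further: cells stimulated with CCL20 at 14 nM final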
APJ antagonist – antagonists of human apelin receptor APJ, primary screen, CHO-K1 cells, beta-arrestin complementation, luminescence | inhibition, % at 20 µM | AID 2521, 2010 | P35414 | actives 0.32% (n = 330,000);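 active means inhibition above about 40% at 20 µM, limit read from the data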;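 further: cells challenged with 10 nM apelin-13 agonist together with compound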
EBI2 conf – EBI2 antagonist hit retest, beta-arrestin, confirmation, cell-based, single concentration, luminescence, 7a,25-OHC stimulation; shares compounds with EBI2 block; inhibition, % at 5 µM; actives 29% (n = 2,400); 7a,25-OHC antagonism; AID 651997, 2013;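 active means inhibition of at least 50%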
EBI2 agonist – EBI2 agonist activity of antagonist hits, confirmation, counter-screen for EBI2 antagonist project, cell-based, single concentration, agonist mode, luminescence | 2,400 tested, under 10 active | shares compounds with EBI2 block | activation, % at 5 µM | AID 652000, 2013 | EBI2-expressing cells, 60 min; 0% vehicle, 100% 7α,25-dihydroxycholesterol control;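 active means activation of at least 50%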
bGal counter – E. coli beta-galactosidase enzyme inhibition, confirmation, counter-screen for EBI2 antagonist project, biochemical, luminescence, single concentration. shares compounds with EBI2 block. purified beta-galactosidase, luminescent Galacton Star, 15 min. inhibition, % at 5 µM. actives 1% (n = 2,400);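 active means replicate-average signal at least 3 plate SD below neutral wells, shown as high inhibition, flagging enzyme-inhibiting false positives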;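 further: higher means stronger loss of beta-gal luminescence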
Hits are given with their value; n = inactive; x = not tested or not shown. Hits are enriched below; roughly 1.8% of the tested compounds scored in any of these assays.

SMILES	CXCR6 inh	B2AR ag	EBI2 block	APJ agonist	CCR6 antag	APJ antagonist	EBI2 conf	EBI2 agonist	bGal counter
O=S(=O)(c1ccc(Br)cc1F)N1CCCCC1CCO (configuration not stated)	n	n	n	x	n	x	x	x	x
c1ccc(Cn2cnc3ccccc32)cc1	n	n	n	n	n	n	x	x	x
COc1cc(OC)cc(C(=O)Nc2cccc3cccnc23)c1	n	n	n	n	n	n	x	x	x
CCc1ccc(-c2n[nH]nc2C2=CC(=O)C[C@H](c3ccc(F)cc3)C2)cc1	n	x	54	x	x	x	n	n	n
CCCN1C(C)C(C(=O)OCC)=CN(Cc2cccc(I)c2)S1(=O)=O (configuration not stated)	n	n	n	x	n	x	x	x	x
CCOc1ccc(NS(=O)(=O)c2cccc(C(=O)NCC3(N(C)C)CCCCC3)c2)cc1	n	n	n	n	n	n	x	x	x
O=C(c1cc(-c2cccs2)on1)N1CCN(C(c2ccccc2)c2ccccc2)CC1	n	n	88	n	n	n	84	n	n
O=C(COC(=O)/C=C/c1ccccc1)NC(=O)NCc1ccccc1	n	n	n	n	n	n	x	x	x
CCc1c(C)[nH]n(-c2nc(-c3ccccc3)cs2)c1=O	n	n	n	n	n	n	x	x	x
CC12CCC(O)CC1=CCC1C2CCC2(C)c3[nH]ncc3CC12 (configuration not stated)	n	n	n	x	n	x	x	x	x
CC1CCCN(c2ccc(C(=O)Nc3ccc4c(c3)OCO4)cc2[N+](=O)[O-])C1 (configuration not stated)	n	n	45.9	n	n	n	n	n	n
O=C(NC1CCCCC1)C(c1cccs1)N(C(=O)c1ccccn1)c1ccccc1 (configuration not stated)	n	n	n	n	n	n	x	x	x
CC(C)(C)OC(=O)N1CCC(NC(=O)c2[nH]c(C(F)(F)F)nc2-c2ccccc2)CC1	n	x	n	x	x	x	x	x	x
Cc1ccc(CNC(=O)c2ccc(-n3cccc3)cc2)cc1	n	n	47	x	n	x	n	n	n
COC(=O)c1cccc(NC(=O)c2ccc3c(c2)C(=O)N(CC2CCCO2)C3=O)c1 (configuration not stated)	n	n	44.0	n	n	n	n	n	n
O=C(COc1ccccc1)Nc1ccc2c(c1)C(=O)N(CC1CCCO1)C2=O (configuration not stated)	n	n	45.0	n	n	n	n	n	n
C/C(CCc1ccccc1)=N\NC(=S)NCCc1ccccc1	n	n	n	n	n	n	x	x	x
COc1ccc(NC(=O)CSc2ccc3c(c2)OCCO3)cc1S(N)(=O)=O	n	n	n	n	n	n	x	x	x
COc1cccc(-c2cc(C(=O)N3CCN(C(c4ccccc4)c4ccccc4)CC3)no2)c1	n	n	87	n	n	n	81	n	n
Cc1ccc(-c2nnc(/C=C/c3ccccc3)o2)cc1	n	n	48.7	n	n	n	n	n	n
CC12C=CC(=O)C=C1CCC1C2C(O)CC2(C)C1CCC2(O)C(=O)CO (configuration not stated)	n	n	n	x	n	x	x	x	x
C[C@@H]1CN([C@@H](C)CO)C(=O)CCCn2nncc2CO[C@H]1CN(C)Cc1cccnc1	n	x	n	x	x	x	x	x	x
COc1ncnc2c1oc1nc(CC(C)C)c3c(c12)CCCC3	n	n	n	x	n	x	x	x	x

Bioassay records deposited in PubChem by several laboratories.
